# Bioassay records from PubChem.
# NPY Y2 blocker = antagonists of human neuropeptide Y receptor Y2; P49146; NPY-Y2 expressing cells, antagonist mode; inhibition, % at 2.7 µM; actives 0.99% (n = 140,000); AID 793;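 note: 0% = vehicle with agonist challenge and 100% = reference antagonist with challenge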
# Target sequence (P49146 whole entry, looked up): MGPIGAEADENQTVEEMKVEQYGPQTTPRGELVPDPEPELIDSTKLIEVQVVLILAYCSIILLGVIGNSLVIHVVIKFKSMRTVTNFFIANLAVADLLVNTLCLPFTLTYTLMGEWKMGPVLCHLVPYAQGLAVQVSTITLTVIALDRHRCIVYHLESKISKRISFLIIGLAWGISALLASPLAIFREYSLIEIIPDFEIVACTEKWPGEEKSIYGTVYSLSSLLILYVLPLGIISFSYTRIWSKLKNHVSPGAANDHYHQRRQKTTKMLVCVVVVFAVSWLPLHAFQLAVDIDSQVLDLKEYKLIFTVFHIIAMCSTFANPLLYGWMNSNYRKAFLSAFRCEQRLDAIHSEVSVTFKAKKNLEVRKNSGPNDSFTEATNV
# NPY2 pot ag = potentiates or activates human NPY-Y2 receptor | P49146 | cells expressing NPY-Y2, potentiator/agonist read-out | activation, % at 3.6 µM | actives 0.45% (n = 220,000) | AID 1359; in the data active = activation above about 27%;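 note: cells stimulated with NPY near EC25 plus isoproterenol at EC100; 0% = vehicle plus submaximal agonist and 100% = vehicle plus saturating agonist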
# NPY-Y1 antag = antagonists of human neuropeptide Y receptor Y1; P25929; HEK293-CNG Y1 cells, membrane potential fluorescence; NPY at EC95, then isoproterenol; inhibition, % at 3.6 µM; actives 1% (n = 200,000);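 active = inhibition above the campaign mean inhibition of all tested compounds plus 3 SD, cut at about 20% in these data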;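 note: 0% = DMSO wells given NPY plus isoproterenol and 100% = isoproterenol alone without NPY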
#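 Material: Y1- and CNG-channel-expressing HEK293 cells / Probe or stimulus: NPY 25 nM then isoproterenol 1 µM plus Ro 20-1724 25 µM / Doses: 3.6 µM single dose, DMSO 0.4% / Schedule: compound incubation 1 h at room temperature, readout 45 min post-stimulation / Signal: membrane potential fluorescence / Benchmarks: isoproterenol-only wells as full block versus NPY-plus-isoproterenol wells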
# NPY-Y1 PAM-ag = potentiates or activates human NPY-Y1 receptor; AID 1304; NPY-Y1 expressing cells, potentiator/agonist activation; activation, % at 3.6 µM; P25929; actives 0.37% (n = 220,000); in the data active = activation above about 33%, passing the limit was not always enough;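 note: cells stimulated with NPY at EC10 then isoproterenol at EC100; 0% = low agonist plus stimulus and 100% = saturating agonist plus stimulus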
# NPY1 antag conf = human NPY-Y1 antagonism, confirmation; shares compounds with NPY-Y1 antag; HEK293-CNG NPY-Y1, membrane potential fluorescence, cAMP; NPY challenge against isoproterenol-raised cAMP; inhibition, % at 3.6 µM; actives 21% (n = 1,200); in the data active = inhibition above about 20%;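 note: 0% = vehicle with agonist plus stimulus and 100% = stimulus alone without agonist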
# NPY2 antag ctr = counter-screen for NPY-Y1 antagonists: human NPY-Y2 antagonism | shares compounds with NPY-Y1 antag | inhibition, % at 3.6 µM | HEK293 NPY-Y2 CNG membrane potential fluorescence; cells given NPY, then isoproterenol | actives 28% (n = 1,200);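 note: 0% = DMSO with agonist challenge and 100% = reference antagonist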
# The depositor's hits bear a star; nt = not tested or not shown. In the library only some 1.8% were active in any assay of this set; here they are far more common. Cut-off read from the data, not from the text of the source, unless noted: active = inhibition above about 17%; inactive = the rest.
SMILES,NPY Y2 blocker,NPY2 pot ag,NPY-Y1 antag,NPY-Y1 PAM-ag,NPY1 antag conf,NPY2 antag ctr
O=C(NCc1cccs1)C1CC(c2ccc(Cl)c(Cl)c2)=NO1 (stereo unspecified),nt,-35,24*,-18,18,29*
N#CC(/C(=N/S(=O)(=O)c1cccs1)c1ccccc1)c1nc2ccccc2[nH]1 (stereo unspecified),2,-23,23*,-16,21*,26*
CCCCCC(=O)Nc1ccccc1N1CCN(c2ccccc2)CC1,5,-16,22*,-49,6,15
C/C(=N\OC(=O)c1cccc(Cl)c1)c1sc(C)nc1C,4,-16,4,-10,nt,nt
C=CC[n+]1c(-c2ccc(C)cc2)csc1Nc1c(C)n(C)n(-c2ccccc2)c1=O,nt,1,0,9,nt,nt
COc1ccccc1CN(Cc1cc2cc(C)ccc2[nH]c1=O)Cc1nnnn1Cc1ccco1,15,-9,33*,-18,21*,10
Cc1nc(SCc2cccc(Oc3ccccc3)c2)n[nH]1,3,11,23*,23,6,34*
CCOC(=O)c1c(NC(=O)c2ccco2)n(C2CCCCC2)c2nc3ccccc3nc12,10,8,25*,3,-3,-2
COC(=O)c1c(NC(=O)CN2CCC(C(N)=O)CC2)c2c(C)cccc2n1C,-2,4,8,10,nt,nt
COc1ccc(C(=O)Oc2cc(N)n(S(=O)(=O)c3ccccc3)n2)cc1,nt,10,-4,13,nt,nt
CSc1cccc(NC(=O)CN(c2ccccc2)S(=O)(=O)N(C)C)c1,13,-17,20*,44,4,4
CCNc1nc(N2CCCC2)nc(N2CCCC2)n1,nt,-15,15,19,nt,nt
Cc1ccc(C(C(=O)NC2CCCC2)N(Cc2cccnc2)C(=O)c2snc(C(N)=O)c2N)o1 (stereo unspecified),4,-3,0,4,nt,nt
CCCCc1ccc(-c2ccc(C)cc2O)nc1,3,-9,6,-16,nt,nt
COC(=O)CCN(C(=O)c1ccc(Cl)c([N+](=O)[O-])c1)c1ccccn1,nt,-12,nt,10,nt,nt
Brc1ccc(-c2csc(/N=C/N3CCCC3)n2)cc1,nt,-27,32*,-11,31*,13
O=C(N/N=C/c1ccccc1OC(=O)c1ccc2c(c1)OCO2)c1cccc(F)c1,17,-11,21*,-25,16,9
COC(=O)CNC(c1ccccc1)c1cc(Br)ccc1NS(=O)(=O)c1ccccc1 (stereo unspecified),17,-3,27*,-31,-1,4
O=C(c1cc(C2CC2)on1)N1CCN(C(c2ccccc2)c2ccccc2)CC1,-2,5,-2,-6,nt,nt
COc1ccccc1N(CC(=O)NC1CCCC1)C(=O)c1oc(C(C)(C)C)cc1C,nt,-14,28*,16,22*,8
O=C(NC1CCCCC1)C(c1cccs1)N(Cc1cccs1)C(=O)c1ccco1 (stereo unspecified),11,-20,47*,-25,14,11
O=C(NCc1ccco1)C(c1ccccc1)N(C(=O)Cc1cccs1)c1ccccc1F (stereo unspecified),13,-1,22*,7,2,3
Cc1cc(C)cc(OCc2nnc(SCC(=O)N3CCN(c4ccccc4)CC3)o2)c1,6,-9,21*,-22,13,17
CC(C)(C)N(NC(=O)Nc1ccc(F)cc1)C(=O)c1ccccc1,3,14,2,-12,nt,nt
COc1ccc(C(C(=O)NC2CCCC2)N(CC2CCCO2)C(=O)Cc2cccs2)cc1OC (stereo unspecified),nt,3,4,-2,nt,nt
SMILES,NPY Y2 blocker,NPY2 pot ag,NPY-Y1 antag,NPY-Y1 PAM-ag,NPY1 antag conf,NPY2 antag ctr
CC(NC(=O)Nc1ccc(Br)cc1)C(C)(C)C (stereo unspecified),nt,5,3,0,nt,nt
O=C(Nc1ccc(Cl)cc1)c1csc(-c2ccncc2)n1,nt,4,-3,14,nt,nt
O=C(O)c1ccccc1N=Cc1c(O)n(-c2nccs2)c(=O)c2ccccc12,nt,36,nt,38,nt,nt
CCOc1cc(CNCCCN2CCOCC2)cc(Br)c1OCC(=O)Nc1cccc(C(F)(F)F)c1,12,-29,27*,-43,17,24*
N=C(N)c1ccc(OCCCCCOc2ccc(C(=N)N)cc2)cc1,0,5,-5,-5,nt,nt
N#Cc1c(F)cccc1NCc1cccs1,nt,-7,nt,-19,nt,nt
Cc1cc(C)c(C#N)c(SCc2[nH]nc3c2C(c2ccc(F)cc2)C(C#N)=C(N)O3)n1 (stereo unspecified),11,-15,42*,-41,57*,41*
O=C(NCCc1ccccc1)c1noc2c1CCc1ccccc1-2,12,-33,15,-22,nt,nt
